From PubChem BioAssay
The sample as a whole holds a higher share of hits than the screen did.
UPR XBP1 act: activators of adaptive XBP1 UPR arm, primary screen, cell-based, CHO-XBP1 luciferase reporter, luminescence, uHTS; IRE1-XBP1 UPR activation; percent of tunicamycin response, DMSO as zero; activation, % at 20 µM; 330,000 compounds, 0.33% hits; AID 463104, 2010;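 active = versus positive control, 20 µM dose yields 30% or more activation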
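Assay system: IRE1-XBP1 luciferase reporter CHO line. Input: 1000 cells/well. Buffer or medium: F12 with 10% serum. Doses: 20 µM, 1% DMSO. Times: overnight seeding at 37 °C, 6 h compound treatment at 37 °C. Technique: Steady-Glo luciferase glow luminescence, 10 min after reagent addition.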
Jurkat NFkB inh: inhibitors of induced NF-kB luciferase reporter, primary screen, TCR NF-kB activation inhibitor project, cell-based, luminescence, uHTS; Jurkat, PMA/ionomycin-induced NF-kB luciferase reporter; inhibition, % at 4 µM; 330,000 compounds, 0.53% hits; in the data active = inhibition above about 50%
CHOP inhibitor: inhibitors of CHOP promoter induction, primary screen, cell-based, unfolded protein response, luciferase reporter; CHO-K1 CHOP-promoter luciferase, tunicamycin-induced, 15-18 h; AID 2732, 2010; inhibition, % at 10 µM; 220,000 compounds, 3.8% hits;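 active = compounds that reduced the stress-induced luciferase reporter signal by more than about 70% of percent inhibition, limit read from the data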
697 NFkB inh: inhibitors of PMA/ionomycin-induced NF-kB reporter, 697 cells, primary screen, B-cell NF-kB inhibitor project, cell-based, luminescence, uHTS | AID 435022, 2010 | 330,000 compounds, 0.33% hits | 697 B-cell NF-kB luciferase reporter, 16 h | inhibition, % at 4 µM; in the data active = inhibition above about 35%
CHOP UPR activ: activators of apoptotic CHOP UPR arm, primary screen, cell-based, CHO-CHOP luciferase reporter, luminescence, uHTS. UPR activation; percent of tunicamycin response over DMSO baseline. activation, % at 10 µM. 330,000 compounds, 0.34% hits. AID 449763, 2010;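 active = at 10 µM dose, activation of 40% or more, normalized to positive control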
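System: CHO CHOP reporter cells. Amount: 500 cells per well. Buffer or medium: F12 medium, 10% FBS. Compound dosing: one dose, 10 µM in 0.5% DMSO. Incubation: 6 h compound exposure at 37 °C after overnight seeding. Technique: Steady-Glo luciferase luminescence. Benchmarks: tunicamycin and DMSO controls.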
697 NFkB conf: PMA/ionomycin-induced NF-kB reporter inhibitors, 697 retest, confirmation, B-cell NF-kB inhibitor project, cell-based, luminescence, single concentration; inhibition, % at 4 µM; 697 B-cell NF-kB luciferase, 16 h; 2,000 compounds, 35% hits; AID 449746, 2010; shares compounds with 697 NFkB inh; in the data active = inhibition mostly above about 28%, no sharp cut-off; inactive = mostly below about 22%
A number is an active result; n = inactive; x = no result shown.

SMILES	UPR XBP1 act	Jurkat NFkB inh	CHOP inhibitor	697 NFkB inh	CHOP UPR activ	697 NFkB conf
COc1cc(NS(=O)(=O)c2ccc(NC(=O)c3cccnc3)cc2)ncn1	n	n	x	n	n	x
O=C(CCCN1C(=O)/C(=C/c2ccccc2Cl)SC1=S)NNC(=O)c1ccc(Cl)cc1Cl	n	n	95	60	n	39
CCC(C)NC(=O)C(Sc1ccccc1)c1ccccc1 (configuration not stated)	n	n	n	n	n	x
COc1ccccc1/C=C1\SC(=S)N(CCC(=O)NC2=NCCS2)C1=O	n	n	n	35.4	n	48.0
Cn1c(=O)c2cc(S(=O)(=O)Nc3cc(C(=O)O)cc(C(=O)O)c3)ccc2n(C)c1=O	n	n	n	n	n	x
CC1=NOC(=O)/C1=C\c1ccc(-c2ccc(Br)cc2)o1	x	x	n	x	x	x
O=C(O)c1cccc(Nc2ncnc3sccc23)c1	n	n	n	52.3	n	n
O=C(Nc1ccccn1)c1csc2c1CCCC2	n	n	n	n	n	x
CCC(=O)OCC(=O)c1cc(C)n(-c2ccc(Br)cc2)c1C	n	n	n	n	n	x
COc1cccc(C(=O)OCC(=O)N2CCc3ccccc3C2)c1	n	n	x	n	n	x
CCOC(=O)C(C)On1c(-c2ccccc2)nc2ccc([N+](=O)[O-])cc21 (configuration not stated)	n	n	n	n	n	x
CCOC(=O)/C(=C\c1ccccc1)NC(=O)c1ccccc1	n	n	n	n	n	x
O=C(CCCN1C(=O)/C(=C/c2cccc(Br)c2)SC1=S)Nc1cccnc1	n	n	n	n	n	x
CCOC(=O)c1c(NC(=O)CSc2nnc3ccccn23)sc2c1CCC2	n	n	n	n	n	x
Cn1c(=O)cc(Nc2ccccc2)c2c(=O)n(-c3ccccc3)c(=O)n(-c3ccccc3)c21	n	n	n	42.8	n	32.3
COc1cc(-c2[nH]nc3c2C(c2ccco2)C(C#N)=C(N)O3)cc(OC)c1OC (configuration not stated)	n	n	n	57	n	37
COc1ccc(-n2c(SCC(=O)Nc3ncc(Cl)cc3Cl)nc3ccccc32)cc1	n	n	n	n	n	n
COC(=O)c1ccc(S(=O)(=O)NCc2ccccn2)n1C	n	n	n	n	n	x
CCOc1ccccc1C(=O)NCC(=O)N1CCN(Cc2ccc3c(c2)OCO3)CC1	n	n	x	n	n	x
COc1cccc(/C=N/Nc2ccc(S(=O)(=O)O)cc2)c1O	n	n	n	n	n	x
CC(C)Nc1nc(Oc2ccc(Cl)cc2Cl)cc(C(F)(F)F)n1	n	n	n	n	n	x
COc1ccc(-n2ccnc2SCC(=O)NO)cc1	n	n	n	n	n	x
CCC1CCCCN1C(=O)c1cc(S(=O)(=O)N2CCOCC2)ccc1C (configuration not stated)	n	n	x	n	n	x
Oc1cccc(C2c3[nH]c4ccccc4c3CCN2Cc2ccoc2)c1 (configuration not stated)	n	n	n	n	n	x
CCOC(=O)C1CCCCN1C(=O)CCc1c(C)nc2cc(-c3ccccc3)nn2c1C (configuration not stated)	n	n	72.9	35.1	n	n
SMILES	UPR XBP1 act	Jurkat NFkB inh	CHOP inhibitor	697 NFkB inh	CHOP UPR activ	697 NFkB conf
O=C(CSc1nnc(Nc2ccccc2)s1)Nc1cccc(S(=O)(=O)N2CCCCC2)c1	n	n	n	n	n	x
O=C(Nc1cccc(Oc2ccc3c(c2)C(=O)NC3=O)c1)c1cccs1	n	n	n	39.2	n	13.6
CCn1c(=O)cc(SCC(=O)N2CCC(C)CC2)c2ccccc21	n	n	n	59.2	n	44.6
COc1ccc2nc(C)cc(Sc3nc4ccccc4s3)c2c1	n	n	n	42.5	n	38.5
CC1CCN(c2c(NCc3ccc(C(=O)N4c5ccccc5CC4C)cc3)c(=O)c2=O)CC1 (configuration not stated)	n	n	n	43.4	n	39.0
CCC/C(O)=C1\C(=O)CC(c2ccccc2)CC1=NCCc1c(C)[nH]c2ccccc12 (configuration not stated)	n	n	n	n	n	x
C/C=N\NC(=O)COc1cc(C)ccc1C	n	n	n	n	n	x
CCN(CC)CCC(c1ccc(N(C)C)cc1)c1c(OC)cc(OC)c2c(-c3ccccc3)cc(=O)oc12 (configuration not stated)	n	n	n	n	n	x
Cc1cc(Cl)c(S(=O)(=O)N2CCCC2)cc1OCC(N)=O	n	n	n	n	n	x
NC(=O)c1cc([N+](=O)[O-])ccc1NCc1ccc(O)cc1	n	n	x	37	n	n
Cc1nc2cc(-c3cccc(F)c3)nn2c(C)c1CCC(=O)N1CCN(c2ccccn2)CC1	n	n	n	47.6	n	n
CN1CCN(NC(=O)c2ccc(F)cc2)CC1	n	n	n	n	n	x
COc1cc(C2NC(=O)NC(C)=C2C(=O)OC(C)(C)C)ccc1OCC(=O)O (configuration not stated)	n	n	n	40	n	n
Cc1ccc(C(=O)NC2CCS(=O)(=O)C2)cc1S(=O)(=O)N1CCCCCC1 (configuration not stated)	n	n	n	n	n	x
O=c1c(C=NCCCO)c(-c2ccccc2)[nH]n1-c1nc2ccccc2s1	n	n	n	37.0	n	41.4
Cc1cc(=O)c(C(=O)Nc2cccc(C(=O)NC3CC3)c2)nn1-c1ccccc1Cl	n	n	x	n	n	x
CCc1ccc(/C=C2\SC(=S)N(CCC(=O)NC3=NCCS3)C2=O)cc1	n	n	88.0	71.1	n	38.1
Cc1nc2cc(-c3ccccc3)nn2c(C)c1CCC(=O)NCc1ccco1	n	n	n	45.8	n	36.7
O=C1CC(c2ccc3c(c2)OCO3)Sc2nc3ccccc3n21 (configuration not stated)	n	n	n	n	n	n
CCCNC(=O)CSCc1nc(-c2ccc(SC)cc2)oc1C	n	n	n	48.3	n	42.2
COc1ccc(-c2cc(-c3c(O)c(OC)c4occc4c3OC)[nH]n2)cc1OC	n	n	n	n	n	x
N=c1ccn(Cc2cccc(Cl)c2)cc1	n	n	n	n	n	x
Cc1ccc(NC(=O)CSCC(=O)NC2=NCCS2)cc1	n	n	x	n	n	x
Cn1ncc([N+](=O)[O-])c1C(=O)N1CCCCCC1	n	n	x	n	n	x
